Reference: ChEMBL document CHEMBL3865824, “New (E)-1-alkyl-1H-benzo[d]imidazol-2-yl)methylene)indolin-2-ones: Synthesis, in vitro cytotoxicity evaluation and apoptosis inducing studies” (Eur J Med Chem, 2016)

What was measured:
[1] = Cytotoxicity against human PC3 cells assessed as reduction in cell viability after 48 hrs by MTT assay; assay type: functional, cell-based; settings: PC-3, 48 h
How it was run: (§1)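 Cells grown in DMEM or MEM with 10% FBS at 37 °C, 5% CO2. Seeded at 1×10^4 cells/well, incubated 48 h, then exposed to compound for 48 h with vehicle control. MTT (5 mg/mL stock) added for 4 h; formazan dissolved in DMSO, absorbance read at 570 nm. Preliminary screen at 50 µM. Compounds giving >50% inhibition were tested for dose-response curves; IC50 derived by linear regression of % inhibition versus concentration. Mean of three independent experiments in triplicate.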

[2] = Cytotoxicity against human DU145 cells assessed as reduction in cell viability after 48 hrs by MTT assay; assay type: functional, cell-based; settings: DU-145, 48 h; how it was run: as §1
[3] = Cytotoxicity against […] cells assessed as reduction in cell viability after 48 hrs by MTT assay; assay type: functional, cell-based; settings: 4T1, 48 h; how it was run: as §1
[4] = Cytotoxicity against human BT549 cells assessed as reduction in cell viability after 48 hrs by MTT assay; assay type: functional, cell-based; settings: BT-549, 48 h; how it was run: as §1
[5] = Cytotoxicity against human MDA-MB-231 cells assessed as reduction in cell viability after 48 hrs by MTT assay; assay type: functional, cell-based; settings: MDA-MB-231, 48 h; how it was run: as §1
[6] = Cytotoxicity against human A549 cells assessed as reduction in cell viability after 48 hrs by MTT assay; assay type: functional, cell-based; settings: A549, 48 h; how it was run: as §1
[7] = Cytotoxicity against HGC cells assessed as reduction in cell viability after 48 hrs by MTT assay; assay type: functional, cell-based; settings: Homo sapiens; how it was run: as §1
[8] = Cytotoxicity against human DU145 cells assessed as growth inhibition at 50 uM after 48 hrs by MTT assay relative to control; assay type: functional; settings: DU-145, 48 h, read-out: GI; how it was run: as §1
[9] = Cytotoxicity against human PC3 cells assessed as growth inhibition at 50 uM after 48 hrs by MTT assay relative to control; assay type: functional; settings: PC-3, 48 h, read-out: GI; how it was run: as §1
[10] = Cytotoxicity against […] cells assessed as growth inhibition at 50 uM after 48 hrs by MTT assay relative to control; assay type: functional; settings: Mus musculus, 4T1, 48 h; read-out: GI; how it was run: as §1
[11] = Cytotoxicity against human BT549 cells assessed as growth inhibition at 50 uM after 48 hrs by MTT assay relative to control; assay type: functional; settings: BT-549, 48 h, read-out: GI; how it was run: as §1
[12] = Cytotoxicity against human MDA-MB-231 cells assessed as growth inhibition at 50 uM after 48 hrs by MTT assay relative to control; assay type: functional; settings: MDA-MB-231, 48 h, read-out: GI; how it was run: as §1
[13] = Cytotoxicity against human A549 cells assessed as growth inhibition at 50 uM after 48 hrs by MTT assay relative to control; assay type: functional; settings: A549, 48 h, read-out: GI; how it was run: as §1
[14] = Cytotoxicity against HGC cells assessed as growth inhibition at 50 uM after 48 hrs by MTT assay relative to control; assay type: functional; settings: Homo sapiens, read-out: GI; how it was run: as §1
[15] = Cytotoxicity against human MCF7 cells assessed as reduction in cell viability after 48 hrs by MTT assay; assay type: functional, cell-based; settings: MCF7, 48 h; how it was run: as §1
[16] = Cytotoxicity against human MCF7 cells assessed as growth inhibition at 50 uM after 48 hrs by MTT assay relative to control; assay type: functional; settings: MCF7, 48 h, read-out: GI; how it was run: as §1
[17] = Cytotoxicity against human MCF10A cells assessed as reduction in cell viability after 48 hrs by MTT assay; assay type: toxicity, cell-based, MCF-10A; how it was run: as §1
[18] = Selectivity ratio of IC50 for human MCF10A cells to IC50 for […] cells; assay type: ADME, cell-based, MCF-10A; settings: MCF10A cells versus 4TI cells, read-out: Ratio IC50
[19] = Selectivity ratio of IC50 for human MCF10A cells to IC50 for human MDA-MB-231 cells; assay type: ADME, cell-based, MCF-10A; settings: MCF10A cells versus MDA-MB-231 cells, read-out: Ratio IC50

| SMILES | IC50 [1] [µM] | IC50 [2] [µM] | IC50 [3] [µM] | IC50 [4] [µM] | IC50 [5] [µM] | IC50 [6] [µM] | IC50 [7] [µM] | inhibition of growth at 50 µM [8] [%] | inhibition of growth at 50 µM [9] [%] | inhibition of growth at 50 µM [10] [%] | inhibition of growth at 50 µM [11] [%] | inhibition of growth at 50 µM [12] [%] | inhibition of growth at 50 µM [13] [%] | inhibition of growth at 50 µM [14] [%] | IC50 [15] [µM] | inhibition of growth at 50 µM [16] [%] | IC50 at 48 h [17] [µM] | selectivity ratio [18] | selectivity ratio [19] |
| --- | --- | --- | --- | --- | --- | --- | --- | --- | --- | --- | --- | --- | --- | --- | --- | --- | --- | --- | --- |
| CCn1c(/C=C2/C(=O)Nc3ccccc32)nc2ccccc21 | 38 | > 50 | > 50 | > 50 | > 50 | > 50 | > 50 | < 50 | > 50 | < 50 | < 50 | < 50 | < 50 | < 50 |  |  |  |  |  |
| Cn1c(/C=C2/C(=O)Nc3ccc(F)cc32)nc2ccccc21 | 34.2 | 32.3 | 29.6 | 26.9 | 21.7 | 34.6 | 37.8 | > 50 | > 50 | > 50 | > 50 | > 50 | > 50 | > 50 | 31.6 | > 50 |  |  |  |
| CCn1c(/C=C2/C(=O)Nc3ccc(Cl)cc32)nc2ccccc21 | > 50 | > 50 | > 50 | > 50 | 37.5 | > 50 | > 50 | < 50 | < 50 | < 50 | < 50 | > 50 | < 50 | < 50 | > 50 | < 50 |  |  |  |
| Cn1c(/C=C2/C(=O)Nc3ccc(Br)cc32)nc2ccccc21 | > 50 | 39.6 | > 50 | > 50 | > 50 | 41.2 | > 50 | > 50 | < 50 | < 50 | < 50 | < 50 | > 50 | < 50 | > 50 | < 50 |  |  |  |
| CCn1c(/C=C2/C(=O)Nc3ccc(C)cc32)nc2ccccc21 | 38.6 | 39.3 | 39.4 | > 50 | 40.6 | > 50 | > 50 | > 50 | > 50 | > 50 | < 50 | > 50 | < 50 | < 50 | > 50 | < 50 |  |  |  |
| Cn1c(/C=C2/C(=O)Nc3ccccc32)nc2ccccc21 | > 50 | 43.2 | > 50 | > 50 | > 50 | > 50 | > 50 | > 50 | < 50 | < 50 | < 50 | < 50 | < 50 | < 50 | > 50 | < 50 |  |  |  |
| CCn1c(/C=C2/C(=O)Nc3ccc(Br)cc32)nc2ccccc21 | 42.6 | 45.8 | 40.7 |  |  | > 50 | > 50 | > 50 | > 50 | > 50 |  |  | < 50 | < 50 |  |  |  |  |  |
| Cn1c(/C=C2/C(=O)Nc3ccc([N+](=O)[O-])cc32)nc2ccccc21 | > 50 | > 50 | > 50 |  |  | > 50 |  | < 50 | < 50 | < 50 |  |  | < 50 |  |  |  |  |  |  |
| CCn1c(/C=C2/C(=O)Nc3ccc(F)cc32)nc2ccccc21 | > 50 | 40.6 | > 50 | > 50 | > 50 | > 50 | > 50 | > 50 | < 50 | < 50 | < 50 | < 50 | < 50 | < 50 | > 50 | < 50 |  |  |  |
| CC(C)n1c(/C=C2/C(=O)Nc3ccccc32)nc2ccccc21 | 37.6 | 38.1 | 40.4 | 38.9 | 30.4 | 35.3 | 33.5 | > 50 | > 50 | > 50 | > 50 | > 50 | > 50 | > 50 | 39.5 | > 50 |  |  |  |
| Cc1ccc2c(c1)/C(=C\c1nc3ccccc3n1C)C(=O)N2 | > 50 | > 50 | > 50 | > 50 |  | > 50 | > 50 | < 50 | < 50 | < 50 | < 50 |  | < 50 | < 50 |  |  |  |  |  |
| CCn1c(/C=C2/C(=O)Nc3ccc([N+](=O)[O-])cc32)nc2ccccc21 | 40.1 | > 50 | > 50 | > 50 |  | > 50 | > 50 | < 50 | > 50 | < 50 | < 50 |  | < 50 | < 50 | > 50 | < 50 |  |  |  |
| Cn1c(/C=C2/C(=O)Nc3ccc(Cl)cc32)nc2ccccc21 | > 50 | 38.9 | 43.6 | 39.1 | 37.6 | 39.7 | 43.6 | > 50 | < 50 | > 50 | > 50 | > 50 | > 50 | > 50 | > 50 | < 50 |  |  |  |
| Cc1ccc2c(c1)/C(=C\c1nc3ccccc3n1C(C)C)C(=O)N2 | 14 | 13.3 | 9.36 | 23.7 | 7.23 | 23 | 14.6 | > 50 | > 50 | > 50 | > 50 | > 50 | > 50 | > 50 | 16.3 | > 50 | 99.7 | 10.6 | 14 |
| CC(C)n1c(/C=C2/C(=O)Nc3ccc(F)cc32)nc2ccccc21 | 20.8 | 24.5 | 25.8 | 26.7 | 22.7 | 28.4 | 28 | > 50 | > 50 | > 50 | > 50 | > 50 | > 50 | > 50 | 29 | > 50 | > 100 |  |  |
